≈ marks a conversion by molar mass, not a printed value.

Data set [1] has as its target T1, Potassium voltage-gated channel subfamily A member 5 (Homo sapiens, UniProt P22460). Description: Inhibition of Kv1.5 channel mediated delayed rectifier potassium current at 1 uM by patch-clamp technique.
Data set [2] has as its target T1, Potassium voltage-gated channel subfamily A member 5. In words: Inhibition of Kv1.5 channel mediated delayed rectifier potassium current by patch-clamp technique. In general terms: Patch clamp records ionic current or voltage across a cell membrane.
Data set [3] can be described thus: Aqueous solubility of the compound. The conditions noted are these: buffer. Format: physicochemical. Put shortly: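 Crystalline solid; shake-flask method in 50 mM phosphate-buffered saline, pH 6.8; dissolved compound quantified by LC/MS/MS.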
Data set [4] has as its target hERG (KCNH2) (Homo sapiens, UniProt Q12809). Description: Inhibition of hERG at 10 uM. In kind it is toxicity. In general terms: Block of hERG is tested as a sign of cardiac risk.
Data set [5] deals with SCN5A (sodium channel protein type 5 subunit alpha) (Homo sapiens, UniProt Q14524). Description: Inhibition of human SCN5A channel at 10 uM.
A short description of data set [6]: Oral bioavailability in rat at 20 umol/kg. In kind it is ADME, organism-based. The following applies: in vivo.
Data set [7] is described as follows: Oral bioavailability in dog at 20 umol/kg. Format: ADME, organism-based, Canis lupus familiaris. The conditions noted are these: in vivo.
Data set [8] can be described thus: Half life in intra arterial infusion dosed rat at 10 umol/kg. Format: ADME, organism-based. The conditions noted are these: in vivo.
Data set [9] in a line: Half life in intra arterial infusion dosed dog at 10 umol/kg. The conditions noted are these: in vivo. In kind it is ADME, organism-based, Canis lupus familiaris.
The nature of data set [10]: Clearance in rat at 20 umol/kg, po. The conditions noted are these: in vivo. In kind it is ADME, organism-based.
The nature of data set [11]: Clearance in dog at 20 umol/kg, po. The following applies: in vivo. In kind it is ADME, organism-based, Canis lupus familiaris.
The subject of data set [12] is Rattus norvegicus. Description: Volume of distribution in rat at 20 umol/kg, po. The conditions noted are these: in vivo. Format: ADME, organism-based.
Data set [13] deals with Canis familiaris. In words: Volume of distribution in dog at 20 umol/kg, po. The conditions noted are these: in vivo. Format: ADME, organism-based, Canis lupus familiaris.
The species named for data set [14] is Rattus norvegicus. In words: Inhibition of rat calcium channel GH3 at 10 uM.

T1 sequence (P22460 whole entry): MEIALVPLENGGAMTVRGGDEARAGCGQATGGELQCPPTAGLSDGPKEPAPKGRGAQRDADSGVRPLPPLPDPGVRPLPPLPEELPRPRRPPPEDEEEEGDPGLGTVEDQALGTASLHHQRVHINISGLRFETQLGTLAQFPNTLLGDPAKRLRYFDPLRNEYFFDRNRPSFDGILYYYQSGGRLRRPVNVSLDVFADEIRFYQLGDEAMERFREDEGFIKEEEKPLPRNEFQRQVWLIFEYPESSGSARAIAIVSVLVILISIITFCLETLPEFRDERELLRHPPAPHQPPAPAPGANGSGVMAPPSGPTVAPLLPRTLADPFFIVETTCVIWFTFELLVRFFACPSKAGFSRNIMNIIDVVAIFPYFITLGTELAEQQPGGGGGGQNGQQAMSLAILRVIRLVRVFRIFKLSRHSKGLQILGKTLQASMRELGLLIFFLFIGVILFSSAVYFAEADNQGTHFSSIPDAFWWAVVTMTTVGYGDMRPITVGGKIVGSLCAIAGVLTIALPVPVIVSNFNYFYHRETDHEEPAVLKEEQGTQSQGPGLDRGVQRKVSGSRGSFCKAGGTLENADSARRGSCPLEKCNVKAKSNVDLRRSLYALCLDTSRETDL
Sequence of hERG (KCNH2) (Q12809 whole entry): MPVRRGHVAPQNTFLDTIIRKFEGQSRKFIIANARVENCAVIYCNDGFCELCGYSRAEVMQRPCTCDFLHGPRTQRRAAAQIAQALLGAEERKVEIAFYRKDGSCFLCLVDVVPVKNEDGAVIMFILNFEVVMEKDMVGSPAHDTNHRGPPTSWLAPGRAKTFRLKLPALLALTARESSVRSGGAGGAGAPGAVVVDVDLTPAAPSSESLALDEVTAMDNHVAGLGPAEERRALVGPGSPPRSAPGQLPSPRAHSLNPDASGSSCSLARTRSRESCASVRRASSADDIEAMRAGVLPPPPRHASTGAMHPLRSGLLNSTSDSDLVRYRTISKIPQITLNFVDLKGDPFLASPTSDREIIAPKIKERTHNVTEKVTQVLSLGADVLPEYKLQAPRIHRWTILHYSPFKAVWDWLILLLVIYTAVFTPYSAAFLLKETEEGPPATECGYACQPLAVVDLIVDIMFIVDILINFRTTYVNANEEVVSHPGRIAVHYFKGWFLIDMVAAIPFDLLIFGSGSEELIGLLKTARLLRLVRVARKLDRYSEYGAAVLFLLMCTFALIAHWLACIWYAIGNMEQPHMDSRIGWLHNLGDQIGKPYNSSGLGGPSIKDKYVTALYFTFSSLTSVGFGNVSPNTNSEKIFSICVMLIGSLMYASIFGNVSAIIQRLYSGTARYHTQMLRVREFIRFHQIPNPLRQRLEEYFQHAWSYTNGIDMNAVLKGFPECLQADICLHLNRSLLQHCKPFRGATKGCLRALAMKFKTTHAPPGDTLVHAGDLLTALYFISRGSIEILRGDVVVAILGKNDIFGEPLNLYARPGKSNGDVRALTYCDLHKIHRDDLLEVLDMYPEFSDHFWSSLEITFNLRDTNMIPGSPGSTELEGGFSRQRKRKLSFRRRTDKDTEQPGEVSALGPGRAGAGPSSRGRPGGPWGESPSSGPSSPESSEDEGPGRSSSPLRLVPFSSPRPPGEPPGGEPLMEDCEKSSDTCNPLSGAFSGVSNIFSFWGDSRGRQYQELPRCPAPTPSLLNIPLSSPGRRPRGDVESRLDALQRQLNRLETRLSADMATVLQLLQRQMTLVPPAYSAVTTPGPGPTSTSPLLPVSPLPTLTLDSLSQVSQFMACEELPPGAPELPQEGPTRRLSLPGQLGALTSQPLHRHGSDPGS
Sequence of SCN5A (sodium channel protein type 5 subunit alpha) (Q14524 whole entry): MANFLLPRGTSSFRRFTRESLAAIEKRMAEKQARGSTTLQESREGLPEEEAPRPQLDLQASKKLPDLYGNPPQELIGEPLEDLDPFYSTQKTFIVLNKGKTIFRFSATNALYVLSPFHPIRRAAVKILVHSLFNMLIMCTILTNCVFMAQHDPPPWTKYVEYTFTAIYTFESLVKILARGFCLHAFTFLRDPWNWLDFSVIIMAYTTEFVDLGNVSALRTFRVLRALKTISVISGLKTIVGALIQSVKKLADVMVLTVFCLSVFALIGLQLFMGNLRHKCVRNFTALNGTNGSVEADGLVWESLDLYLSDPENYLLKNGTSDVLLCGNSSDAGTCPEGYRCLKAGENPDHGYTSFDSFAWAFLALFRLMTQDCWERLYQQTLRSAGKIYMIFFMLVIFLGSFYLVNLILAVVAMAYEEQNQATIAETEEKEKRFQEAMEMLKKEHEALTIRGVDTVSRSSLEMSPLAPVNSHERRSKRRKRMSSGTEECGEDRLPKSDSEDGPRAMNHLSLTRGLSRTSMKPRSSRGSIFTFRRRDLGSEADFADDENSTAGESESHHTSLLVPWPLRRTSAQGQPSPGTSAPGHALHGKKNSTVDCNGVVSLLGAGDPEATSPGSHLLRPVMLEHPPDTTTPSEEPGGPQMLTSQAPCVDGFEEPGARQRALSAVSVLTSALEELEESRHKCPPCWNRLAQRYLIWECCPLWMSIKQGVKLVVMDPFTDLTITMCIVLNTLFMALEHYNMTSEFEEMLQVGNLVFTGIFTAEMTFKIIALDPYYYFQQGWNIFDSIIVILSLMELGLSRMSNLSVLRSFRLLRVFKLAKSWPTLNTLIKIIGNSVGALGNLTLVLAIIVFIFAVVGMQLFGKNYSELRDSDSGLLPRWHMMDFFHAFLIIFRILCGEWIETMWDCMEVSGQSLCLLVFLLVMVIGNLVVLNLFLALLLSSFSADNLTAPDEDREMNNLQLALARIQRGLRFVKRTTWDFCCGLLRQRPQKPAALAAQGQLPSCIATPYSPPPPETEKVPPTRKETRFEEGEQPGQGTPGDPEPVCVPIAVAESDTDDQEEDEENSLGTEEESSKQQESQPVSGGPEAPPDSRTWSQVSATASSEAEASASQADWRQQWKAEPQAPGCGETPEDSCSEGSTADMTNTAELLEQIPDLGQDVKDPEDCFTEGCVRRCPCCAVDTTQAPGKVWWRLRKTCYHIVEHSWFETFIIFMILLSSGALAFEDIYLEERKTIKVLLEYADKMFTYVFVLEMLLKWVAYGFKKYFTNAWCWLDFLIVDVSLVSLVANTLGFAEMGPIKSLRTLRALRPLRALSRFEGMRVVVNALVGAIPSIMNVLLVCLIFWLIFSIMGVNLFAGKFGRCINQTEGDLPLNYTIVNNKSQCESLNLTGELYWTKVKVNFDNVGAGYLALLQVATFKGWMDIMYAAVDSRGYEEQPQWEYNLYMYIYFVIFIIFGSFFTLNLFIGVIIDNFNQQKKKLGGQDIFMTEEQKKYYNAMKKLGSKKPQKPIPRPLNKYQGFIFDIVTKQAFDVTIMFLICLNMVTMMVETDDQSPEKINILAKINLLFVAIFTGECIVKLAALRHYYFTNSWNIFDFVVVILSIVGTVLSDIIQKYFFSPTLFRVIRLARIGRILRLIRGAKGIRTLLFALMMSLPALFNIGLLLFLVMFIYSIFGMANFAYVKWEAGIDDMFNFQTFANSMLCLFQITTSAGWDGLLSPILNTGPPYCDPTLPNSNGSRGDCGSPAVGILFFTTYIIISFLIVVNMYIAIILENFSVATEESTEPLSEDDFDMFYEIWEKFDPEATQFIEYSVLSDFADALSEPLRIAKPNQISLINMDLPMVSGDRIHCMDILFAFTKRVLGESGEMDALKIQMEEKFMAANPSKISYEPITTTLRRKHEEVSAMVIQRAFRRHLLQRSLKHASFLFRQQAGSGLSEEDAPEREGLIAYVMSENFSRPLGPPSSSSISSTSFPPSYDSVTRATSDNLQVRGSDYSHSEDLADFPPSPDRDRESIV

For the molecule `CCc1ccc(S(=O)(=O)N[C@@H]2c3cccc(NC(=O)c4cccc(OC)c4)c3C[C@H]2O)cc1` (racemic), in [1], the inhibition – broadly, the relative decrease from the control value, in per cent – turned out to be 17%.

For `CCc1ccc(S(=O)(=O)N[C@@H]2c3c(cccc3NC(=O)c3cccc(OC)c3)C[C@H]2O)cc1` (racemic), the 50% inhibitory concentration (IC50) (as a rule, the concentration that inhibits the measured activity by half) in [2] was 880 nM.

For `CCc1ccc(S(=O)(=O)N[C@@H]2c3cc(NC(=O)c4cccc(OC)c4)ccc3C[C@H]2O)cc1` [listing 1 of 2 here], in [2], the IC50 amounted to 33 nM. For the same molecule, in data set [3], the solubility (usually the dissolved amount per volume that the medium holds) stood at 1.3 µg/mL (≈ 2.79 µM). The inhibition at 10 µM in data set [4] was found to be 37%; in data set [5], 15%. Also, the results for the bioavailability in data set [6] and in data set [7] were 1% and 5%, respectively. Also, the values for the half-life in data set [8] and in data set [9] were 24 min and 90 min, respectively. Further, the figures for the apparent clearance (CL/F) in data set [10] and in data set [11] were 200 mL/min/kg and 12 mL/min/kg, respectively. The Vd in data set [12] came to 4 L/kg; in data set [13] it was 1.4 L/kg.

`CCc1ccc(S(=O)(=O)N[C@@H]2c3cc(NC(=O)c4cccc(OC)c4)ccc3C[C@@H]2O)cc1` (racemic): 300 nM corresponded to half-maximal inhibition in data set [2] (IC50).

For the molecule `CCc1ccc(S(=O)(=O)N[C@@H]2c3cc(NC(=O)c4cccc(OC)c4)ccc3C[C@H]2O)cc1` [listing 2 of 2 here], the inhibition in data set [14] was determined as 27%.

With `CCc1ccc(S(=O)(=O)N[C@@H]2c3cc(NC(=O)c4cccc(OC)c4)ccc3CCC[C@H]2O)cc1` (racemic), the 50% inhibitory concentration (IC50) in data set [2] turned out to be 200 nM.

With `CCc1ccc(S(=O)(=O)N[C@@H]2c3cc(NC(=O)c4cccc(OC)c4)ccc3C[C@H]2O)cc1` (racemic), in data set [2], 160 nM corresponded to half-maximal inhibition (IC50). In [3], this molecule returned a solubility of 2.9 µg/mL (≈ 6.22 µM).

Consider `CCc1ccc(S(=O)(=O)N[C@H]2c3cc(NC(=O)c4cccc(OC)c4)ccc3C[C@@H]2O)cc1`, for which inhibition in data set [2] was half-maximal at 760 nM (IC50).

Turning to `CCc1ccc(S(=O)(=O)N[C@@H]2c3ccc(NC(=O)c4cccc(OC)c4)cc3C[C@H]2O)cc1` (racemic), the inhibition in data set [1] was 24%.

`CCc1ccc(S(=O)(=O)N[C@@H]2c3cc(NC(=O)c4cccc(OC)c4)ccc3CC[C@H]2O)cc1` (racemic): it took 440 nM to reach half-maximal inhibition in data set [2] (IC50).

`CCc1ccc(S(=O)(=O)NC2CCc3ccc(NC(=O)c4cccc(OC)c4)cc32)cc1` (racemic) gave an IC50 in data set [2] of 150 nM. In [3] (read-out: Solubility), the solubility was less than 0.1 µg/mL.

In [1], `CCc1ccc(S(=O)(=O)N[C@@H]2c3cc(N)ccc3C[C@H]2O)cc1` (racemic) had an inhibition of 2%.

Take `CCc1ccc(S(=O)(=O)NCc2cccc(NC(=O)c3cccc(OC)c3)c2)cc1`: the midpoint of inhibition in data set [2], the IC50, lay at 240 nM. Besides, the solubility in data set [3] (read-out: Solubility) worked out at 0.8 µg/mL (≈ 1.88 µM).

Molecule `CCc1ccc(S(=O)(=O)N[C@@H]2c3ccccc3C[C@H]2O)cc1` (racemic) gave an inhibition in data set [1] of 3%.
